Reference: the EternaBench riboswitch data

Tested on: MS2 coat protein
Assay: apparent Kd, MS2 coat protein; higher = weaker binding; RNA-MaP array; FMN 200 µM where present
In short: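 Stalled E. coli RNA polymerase transcribed each design on Illumina sequencing-chip clusters. The clusters were titrated with SNAP-549-labelled MS2 coat protein, starting at 0.7 or 1.5 nM and doubling up to 3 µM, first without ligand and then with constant ligand, in 100 mM Tris-HCl pH 7.5, 80 mM KCl, 4 mM MgCl2, BSA, DTT, yeast tRNA and Tween-20. Green signal was normalised to red-channel RNA signal and to the control-cluster median Fmax. The apparent Kd is the median of filtered binding-curve fits made for each cluster.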

[1] = designed as: ON switch for flavin mononucleotide, no ligand
[2] = ligand present: flavin mononucleotide, designed as: ON switch for flavin mononucleotide
[3] = designed as: OFF switch for flavin mononucleotide, no ligand
[4] = ligand present: flavin mononucleotide, designed as: OFF switch for flavin mononucleotide

Sequence | apparent Kd [1] | apparent Kd [2] | apparent Kd [3] | apparent Kd [4]
UGGAUCAUCGGAGGAUAUCAUGUAGAUACAUGAGGAUCACCCAUGUCGAUGGAGACAUCGGAGAUUGAGAAGGCCGAUGAUCCU | 543 nM | 30.9 nM | – | –
AGUAGAUCAGGAUAUACGUGAAAGGUCAAAGUGUCCCUACUACAUGAGGAUCACCCAUGUAGAAGGGAUCUACA | – | – | 13.4 nM | 14.6 nM
GACACCGUGUAGAAGGACCAGUGCGCUACUAUGGUAGGAUAUACAUGAGGAUCACCCAUGUGACGGCUUUCGGUGGGAGCAGUG | – | – | 10.9 nM | 19.8 nM
AUCCAGGUAACAUGAGGAUCACCCAUGUUCCUUCGCUCUGGCGAGGAUAUGAAGGGAUUGUCCCAUCAGAAGGCGCAUGGGUGC | 46.7 nM | 57.5 nM | – | –
GCACUGGAUGUAGGAUAUCAGGACGAUAAGUCCUGAGAAGGACAUGAGGAUCACCCAUGUCUCAAAACCAGUGCAUAUAAUAUA | – | – | 13.2 nM | 19.1 nM
UAAGUCUAAUGAGGAUAUCGUUAUCAAAGAUAAUGAGAAGGCAUACAAUCAUGAGGACAUGAGGAUCACCCAUGUUGUGACCAU | 40.9 nM | 17.6 nM | – | –
AACGAUCUAGGAUAUACAUGAGGAUCACCCAUGUAAGAGCCCAAACCAGGCUCCCUCUGUAGAAGGAGGUCAAA | – | – | – | 50.9 nM
AAGGUAUACUGAGGAUAUCCGUGGGUAUAUGGGUCUAGGAACAUGAGGAUCACCCAUGUUCCCUAGGAGAAGGCAGGACAUUAA | – | – | 25 nM | 33.6 nM
GGUUGGCGAGGAUAUACAUGAGGAUCACCCAUGUGAGAGAAAAAAGUGAGUAAGAAAAGUAGAAGGCGCUGACG | – | – | 40.1 nM | 302 nM
GUUGGCUGAGGAUAUGCUUGCAUGCUUUUGUGUUGCGGGUGACAUGAGGAUCACCCAUGUAGAAGGUGGUCGGC | – | – | 1040 nM | 817 nM
GUAGCAUACCAAGGAUAUUCAUAUAAUAAGUAAACAUGAGGAUCACCCAUGUAGUGAGAGCCUUGGGAGAAGGUGGAAUGCUAC | 16.6 nM | 18.3 nM | – | –
GCUUUAUUGGUCAGGAUAUACAUUUGUUACUCUUUGUAGAAGGGACAUGAGGAUCACCCAUGUACAUUACAUUC | – | – | 23.2 nM | 24.3 nM
AUACGGAGGGAGAAGGGCUAGGAGGUCCAGCUUAUGUGUGUUGCAACAUGAGGAUCACCCAUGUAGCAGGAUAUCCCUUGUACA | – | – | 42.9 nM | 231 nM
ACCUCACAUGAGGAUCACCCAUGUCAGGAUAUACAAACCGUGAUAAGACACGGUCGUAGUAGAAGGGACUAUGG | – | – | 69.5 nM | 24.9 nM
GACUGCUGAGGAUAUACAUGAGGAUCACCCAUGUGCUUCAGUAUCGAAAGAUACAUUGGUAGAAGGUAGUAGUC | – | – | 11.8 nM | 20.8 nM
AUCCUGCGAGGAUAUACAUAAUUUUUUUCGUUUUGACUCGAACAUGAGGAUCACCCAUGUAGAAGGUGCUACAC | – | – | 33.7 nM | 30.1 nM
ACCUUACAUGAGGAUCACCCAUGUCAGGAUAUCUCGGGCGGCUGAGGACCAGCCGCCCAGAGAAGGGACGAGGA | – | – | 14.7 nM | 15.3 nM
CCGUCAAUCGAGAAGGGCCUAUGUGCUACAUCGGCAGGAUAUCGACAUGAGGAUCACCCAUGUUGGCGAUCCUUUUUGGCGGAC | – | – | 156 nM | 24.1 nM
UUCCUGUCAGGAUAUGACUAGAUGCACGUUAGUGUGUUUACUUAGAAGGGACAUGAGGAUCACCCAUGUAUUCC | – | – | 26.2 nM | 24.3 nM

Sequence | apparent Kd [1] | apparent Kd [2] | apparent Kd [3] | apparent Kd [4]
UAUAUAUAGUAAGGAUAUGUAAUUGUUUUAUAAACAGAAGGUACUGACAUGAGGAUCACCCAUGUUUUAGUGUGGGCAUGUAGA | – | – | 57.4 nM | 78.8 nM
AGUAUGUACGCAGGAUAUACAUGAGGAUCACCCAUGUGGAACAGUGUAGUGCUAGUUGAUCCUCAGUAGAAGGGCGGUCGAAUA | – | – | 62.5 nM | 91.6 nM
UAUAUAUAGUAAGGAUAUGUAUUAAUUUUGUAAACAGAAGGUACUGACAUGAGGAUCACCCAUGUUUUAGUGUGGGCAUGUAGA | – | – | 130 nM | 208 nM
AUAUUGUGAGGAUAUCAGGUGUGCUAGCGUACUGGUACAUCUGAGAAGGCACAUGAGGAUCACCCAUGUUUCUU | – | – | 15.6 nM | 39.6 nM
AGCUACGUUUCGUAGCAGCUAGGUGAGGAUAUCCUUAACAUGAGGAUCACCCAUGUAUAGCCAUGGGAGAAGGCGCCUAGAAAG | 723 nM | 55.3 nM | – | –
UUAAAUCAUGUAGGAUAUGCAUGGCGAAGCUACGCAGAAGGACAUGAGGAUCACCCAUGUUAUAGCUACCAAGUAAGGUGGCAA | – | – | 77.9 nM | 236 nM
AGAUAACACCAGAAGGACAUGAGGAUCACCCAUGUAGGAUAUGGGCAUCACUCGAGAAAGAAAAGACCAAGUGGACACAUGGUC | 147 nM | 11 nM | – | –
AAGCUUGAUCCUCGUGUAUACAUGAGGAUCACCCAUGUGACGCAGGAUAUAGGCGUGUUAGUAGCCUAGAAGGGCGAGCAGCGA | – | – | 128 nM | 73.5 nM
CCGGGCGGUUUGCCCACACUGUCACAGGAUAUGCCCAAAACAUGAGGAUCACCCAUGUCAAAUACGCAGAAGGGUGAUCGGAAA | 55.8 nM | 37 nM | – | –
AAUAUAAGAGCUGGCUCUAAAAGAACAUGAGGAUCACCCAUGUAGGAUAUCAGCACGAUAAGUGCUGAGAAGGACAACCAGCUC | – | – | 16.7 nM | 15.7 nM
AAGAAGUGAGGAUAUGCUGCUCGUCACUUGCGUGAUGAGUAGCAGAAGGCACAUGAGGAUCACCCAUGUGGAAG | – | – | 33.9 nM | 47.8 nM
GUCCUUUCUGAGGAUAUUAUCUGGUUCGAUUGAUAAGAAGGCAGUACAUGAGGAUCACCCAUGUGGGUCGUUUG | – | – | 37.3 nM | 244 nM
UUCGUGCAGCUUUGCUGUACGCGUACAUGAGGAUCACCCAUGUAGGAUAUGGUAGGCUUUGCUUACUAGAAGGAUAUAGUGAUC | – | – | 153 nM | 221 nM
AAGUUUGUACGAGGAUAUCAAUUGUUUCUAAAUUCAACAUGAGGAUCACCCAUGUAACAAUGGAGUGAGAAGGCGUGUGGGCAA | 214 nM | 203 nM | – | –
CGUUGAUUUAUUGGAUGAUAUGAUGAGGAUAUCAAUAUUUGUUACAUGAGGAUCACCCAUGUUAAUGAGAAGGCAUAAUUAACG | 8.49 nM | 7.96 nM | – | –
GUGGUACAUGAGGAUCACCCAUGUCAGGAUAUCGUGUGUUUUUUUUCGGCCGCGCGUGCGAGAAGGGACGUCUU | – | – | 19.6 nM | 19.4 nM
ACAAGAUCAGGAUAUACAUGAGGAUCACCCAUGUAUAUCAAAAAAGGGCUUUCUACAUGUAGAAGGGAUCUUGU | – | – | 13.9 nM | 11.8 nM
GCCAUCGCAUGAGGAUAUGGCACCGAAACGGUGCCAGAAGGCAUGUCAAUAGACAUGAGGAUCACCCAUGUAUUAUCGAUGGCA | 274 nM | 29.1 nM | – | –
AUCCGGCGUGUAGGAUAUGGAUCCGAUUAGGAUCCAGAAGGACAUGAGGAUCACCCAUGUACAUGUAAACAGUCAUCACCGGAU | – | – | 6.59 nM | 14 nM

Sequence | apparent Kd [1] | apparent Kd [2] | apparent Kd [3] | apparent Kd [4]
GAUAGAGAGCAGGAUAUCUUAGAAAUGUAUUAUAGAGAAGGGCUCACAUGAGGAUCACCCAUGUGGUCCUAGAU | – | – | 16.4 nM | 108 nM
AACGCAUGUGGAGGAUAUGCAGUUAACAUAAGCGCAGAAGGCCACAUGAGGAUCACCCAUGUCCGGCAUUAGCCGAUGUUGAUC | – | – | 509 nM | 114 nM
GCGAAUUAGUGAGGAUAUACAUAAUUUAUAACUGUAGAAGGCACAAUCCUCAAGACAUGAGGAUCACCCAUGUGGUAUUACGCU | – | – | 151 nM | 911 nM
GUGACGGAUGUAGGAUAUGCUGACCAAUGGUCAGCAGAAGGACAUGAGGAUCACCCAUGUCAUCCUUAUAAUAAAUACCGUCAC | – | – | – | 18.3 nM
ACUCUACAUGAGGAUCACCCAUGUCGAGCCCAUCAAGGAUAUGGGUCUUGAUCGCGGGUGCCAGAAGGUGAUGGUU | 43.9 nM | 47.1 nM | – | –
CACCGUUAGUGAGGAUAUCUUACAUGAGGAUCACCCAUGUAAUAAAUGAGAAUUUCGGAUGUAUUAGAGAAGGCACAAAUCGGC | – | – | 25.1 nM | 24.3 nM
GCUGGGUCAGGAUAUACAGGGUCGAAAGAUCUGUGAUACCUACAUGAGGAUCACCCAUGUAGAAGGGACUGGGC | – | – | 15.7 nM | 38.1 nM
AAAAAACAUGAGGAUCACCCAUGUCAGGAUAUCCUAAAAAAAAAAAAAAAAAAAAAAAGGAGAAGGGACAUAAA | – | – | 119 nM | 309 nM
UCGAUGCUAGGAUAUACUUAUAAAACCACUGUAGAGUCCUCACAUGAGGAUCACCCAUGUAGAAGGAGCAUCUA | – | – | 25.9 nM | 46.4 nM
AUGAGCAACACAGGAUAUCUACGUGACAGAGCGAGAGAAGGGUGGGCCCAUGACUUACAUGAGGAUCACCCAUGUAGCUCCAAA | 39.9 nM | 97.2 nM | – | –
UUGGACGUCGUAGGAUAGGUAGGAUAUUCCUACAUGAGGAUCACCCAUGUUGACAUGGAAGAAGGACAGAAGGACGAUGUCCAU | 142 nM | 5.7 nM | – | –
UUAUGAUUAAGAGGAUAUAUACAACAUGAGGAUCACCCAUGUACCCAUGUAGUAGAAGGUUUAUUUUUAUAUAAUAAUAUAAUU | 115 nM | 64.9 nM | – | –
AACAUACAUGAGGAUCACCCAUGUUCCGGCAGGACAGGAUAUACAUCGAAAGUGUUAUAAGUAGAAGGGUCAUAAA | 77.8 nM | 71.2 nM | – | –
GGGUCACAUGAGGAUCACCCAUGUGAGGAUAUGAUACUAUGUACUUCGGUACAUAGUAUCAGAAGGCACAUAAA | – | – | 36.6 nM | 123 nM
CUGUUCCGUGUAGGAUAUGCAUAUUCUCAUUAUGCAGAAGGACAUGAGGAUCACCCAUGUAUGUUAUUAUCAUGUGUUACAUGU | – | – | 31.4 nM | 163 nM
UAGUAGAUCCGAGGAUAUACAAUCCGGAAACGGUACAUGAGGAUCACCCAUGUAGAAGGCGGAUCUACAGGUACUAAAGUACCC | – | – | 5.89 nM | 8.32 nM
CGAUGUUAUGUCAGGAUAUGCAUUGCGAAAGCGAUGCAGAAGGGACAUGAGGAUCACCCAUGUCCUAACCAUCG | – | – | 12.3 nM | 18.8 nM
GUGACGAAUGUAGGAUAUGCUGACCAAUGGUCAGCAGAAGGACAUGAGGAUCACCCAUGUCAUCCUUAUAAUAAAUAACGUCAC | – | – | 13.4 nM | 18.1 nM
